Read-outs that look alike come from different tables or passages of the source.
Format: in vivo, human
Details: for AUCtau / Cmax / CL/F / Cmin / Rac (observed accumulation ratio) / Vz/F / AUCinf: geometric mean (% CV); for t1/2: arithmetic mean±SD
In short: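 Healthy adults (18–55 y) or older subjects (60–85 y) received oral QD doses for 14 days, fasted on Day 1. Plasma was sampled pre-dose and at 0.5, 1, 2, 4, 8, 12, and 24 h, plus 1.5 h (B8271001) or 6 h (B8271004). Day 14 sampling extended to 120 h. Urine was also collected. Samples were analysed by validated HPLC-MS/MS; plasma LLOQ 0.500 or 5.00 ng/mL, urine LLOQ 0.050 ng/mL. Parameters were derived by non-compartmental analysis.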

[1] = 5 mg QD, Day 14, healthy adults
[2] = 15 mg QD, Day 1, healthy adults
[3] = 15 mg QD, Day 7, healthy adults
[4] = 15 mg QD, Day 14, healthy adults
[5] = 50 mg QD, Day 1, healthy adults
[6] = 50 mg QD, Day 1, healthy older subjects
[7] = 50 mg QD, Day 7, healthy adults
[8] = 50 mg QD, Day 14, healthy adults
[9] = 50 mg QD, Day 14, healthy older subjects
[10] = 50 mg or 125 mg QD, healthy older subjects
[11] = 125 mg QD, Day 1, healthy adults
[12] = 125 mg QD, Day 1, healthy older subjects
[13] = 125 mg QD, Day 7, healthy adults
[14] = 125 mg QD, Day 14, healthy adults
[15] = 125 mg QD, Day 14, healthy older subjects
[16] = 275 mg QD, Day 1, healthy adults
[17] = 275 mg QD, Day 7, healthy adults
[18] = 275 mg QD, Day 14, healthy adults
[19] = multiple doses, healthy adults (Part B)
[20] = single 3 mg fasted, healthy adults
[21] = single 12 mg fasted, healthy adults
[22] = single 40 mg fasted, healthy adults
[23] = single 160 mg fasted, healthy adults
[24] = single 200 mg fasted, healthy adults
[25] = single 200 mg fed, healthy adults
[26] = single 400 mg fasted, healthy adults
[27] = single 540 mg fasted, healthy adults

C[C@H]1C[C@H]2CSC(N)=N[C@@]2(c2nc(NC(=O)c3ccc(OC(F)F)cn3)cs2)CO1 [PF-06751979]
AUCtau (5 mg QD, Day 1, healthy adults): 167.7 (18) ng.hr/mL
Cmax (5 mg QD, Day 1, healthy adults): 10.12 (22) ng/mL
Tmax (5 mg QD, Day 1, healthy adults, median (range)): 3.98 (2.03–12.3) h
AUCtau (5 mg QD, Day 7, healthy adults): 395.2 (20) ng.h/mL
Cmax (5 mg QD, Day 7, healthy adults): 20.68 (22) ng/mL
Tmax (5 mg QD, Day 7, healthy adults, median (range)): 6.02 (3.95–8.05) h
t1/2 [1]: 37.15 ± 5.20 h
AUCtau [1]: 422.2 (20) ng.hr/mL
CL/F [1]: 197.1 (20) mL/min
Cmax [1]: 22.41 (23) ng/mL
Cmin [1]: 12.55 (22) ng/mL
Rac (observed accumulation ratio) [1]: 2.52 (12)
Vz/F [1]: 628.7 (18) L
Tmax (5 mg QD, Day 14, healthy adults, median (range)): 4.01 (3.98–8.02) h
AUCtau [2]: 478.8 (20) ng.hr/mL
Cmax [2]: 28.90 (22) ng/mL
Tmax (15 mg QD, Day 1, healthy adults, median (range)): 4.07 (4.00–7.83) h
AUCtau [3]: 1149 (12) ng.h/mL
Cmax [3]: 64.34 (12) ng/mL
Tmax (15 mg QD, Day 7, healthy adults, median (range)): 4.02 (2.17–8.03) h
t1/2 [4]: 30.65 ± 3.19 h
AUCtau [4]: 1152 (13) ng.hr/mL
CL/F [4]: 216.9 (12) mL/min
Cmax [4]: 64.63 (14) ng/mL
Cmin [4]: 32.75 (14) ng/mL
Rac (observed accumulation ratio) [4]: 2.41 (14)
Vz/F [4]: 573.2 (12) L
Tmax (15 mg QD, Day 14, healthy adults, median (range)): 4.05 (4.02–7.87) h
AUCtau [5]: 1739 (14) ng.hr/mL
Cmax [5]: 120.6 (17) ng/mL
Tmax (50 mg QD, Day 1, healthy adults, median (range)): 2.99 (1.02–4.07) h
AUCtau [6]: 1621 (22) ng.hr/mL
Cmax [6]: 102.9 (25) ng/mL
Tmax (50 mg QD, Day 1, healthy older subjects, median (range)): 4.00 (2.02–7.98) h
AUCtau [7]: 4181 (20) ng.h/mL
Cmax [7]: 241.1 (20) ng/mL
Tmax (50 mg QD, Day 7, healthy adults, median (range)): 3.83 (1.43–4.07) h
t1/2 [8]: 37.36 ± 5.91 h
AUCtau [8]: 4236 (24) ng.hr/mL
CL/F [8]: 196.9 (24) mL/min
Cmax [8]: 245.7 (21) ng/mL
Cmin [8]: 120.4 (25) ng/mL
Rac (observed accumulation ratio) [8]: 2.43 (15)
Vz/F [8]: 629.0 (27) L
Tmax (50 mg QD, Day 14, healthy adults, median (range)): 3.00 (0.88–8.08) h
t1/2 [9]: 39.95 ± 3.18 h
AUCtau [9]: 4505 (20) ng.h/mL
CL/F [9]: 184.9 (20) mL/min
Cmax [9]: 256.4 (23) ng/mL
Cmin [9]: 135.8 (18) ng/mL
Vz/F [9]: 637.4 (23) L
Tmax (50 mg QD, Day 14, healthy older subjects, median (range)): 4.00 (2.00–4.20) h
Median Tmax [10]: 4 h
Steady state achieved by [10]: ≤ 7 days
AUCtau [11]: 6380 (15) ng.hr/mL
Cmax [11]: 442.7 (20) ng/mL
Tmax (125 mg QD, Day 1, healthy adults, median (range)): 4.00 (2.00–6.03) h
AUCtau [12]: 5238 (24) ng.hr/mL
Cmax [12]: 377.1 (30) ng/mL
Tmax (125 mg QD, Day 1, healthy older subjects, median (range)): 4.00 (2.00–4.03) h
AUCtau [13]: 13810 (16) ng.h/mL
Cmax [13]: 818.7 (19) ng/mL
Tmax (125 mg QD, Day 7, healthy adults, median (range)): 3.00 (2.00–6.00) h
t1/2 [14]: 30.73 ± 5.75 h
AUCtau [14]: 13990 (14) ng.hr/mL
CL/F [14]: 149.0 (14) mL/min
Cmax [14]: 837.6 (16) ng/mL
Cmin [14]: 390.3 (18) ng/mL
Rac (observed accumulation ratio) [14]: 2.19 (11)
Vz/F [14]: 390.5 (23) L
Tmax (125 mg QD, Day 14, healthy adults, median (range)): 4.00 (2.00–12.00) h
t1/2 [15]: 40.76 ± 3.90 h
AUCtau [15]: 14750 (23) ng.h/mL
CL/F [15]: 141.4 (23) mL/min
Cmax [15]: 879.4 (28) ng/mL
Cmin [15]: 429.9 (23) ng/mL
Vz/F [15]: 496.1 (30) L
Tmax (125 mg QD, Day 14, healthy older subjects, median (range)): 4.00 (2.00–4.03) h
AUCtau [16]: 13260 (18) ng.hr/mL
Cmax [16]: 983.0 (18) ng/mL
Tmax (275 mg QD, Day 1, healthy adults, median (range)): 4.00 (2.00–4.00) h
AUCtau [17]: 31210 (14) ng.h/mL
Cmax [17]: 2000 (14) ng/mL
Tmax (275 mg QD, Day 7, healthy adults, median (range)): 2.00 (2.00–4.00) h
t1/2 [18]: 37.79 ± 7.73 h
AUCtau [18]: 29470 (12) ng.hr/mL
CL/F [18]: 155.3 (13) mL/min
Cmax [18]: 1869 (14) ng/mL
Cmin [18]: 868.5 (15) ng/mL
Rac (observed accumulation ratio) [18]: 2.27 (11)
Vz/F [18]: 498.3 (27) L
Tmax (275 mg QD, Day 14, healthy adults, median (range)): 4.00 (2.00–4.00) h
Mean of dose recovered unchanged in the urine (across the dose range studied, multiple doses): 7–10%
Median Tmax (fasted state, single doses 3 mg to 540 mg and multiple doses up to 275 mg QD, healthy adults): 3 to 4 h
Mean t1/2 across doses (healthy adults): 29 to 39 h
Observed t1/2 (healthy older subjects): approximately 40 h
Plasma accumulation at Day 14 (healthy older subjects): 2.8 fold
Accumulation on Day 14 [19]: 2.1- to 2.5 fold
Steady state achieved by [19]: ≤ 7 days
t1/2 [20]: 29.30 ± 0.60 h
AUCinf [20]: 289.7 (8) ng.hr/mL
CL/F [20]: 172.3 (8) mL/min
Cmax [20]: 8.4 (14) ng/mL
Vz/F [20]: 436.8 (6) L
Tmax (single 3 mg fasted, healthy adults, median (range)): 4.03 (4.00–8.00) h
t1/2 [21]: 32.94 ± 4.92 h
AUCinf [21]: 1142 (25) ng.hr/mL
CL/F [21]: 175.0 (25) mL/min
Cmax [21]: 27.4 (36) ng/mL
Vz/F [21]: 494.8 (20) L
Tmax (single 12 mg fasted, healthy adults, median (range)): 4.11 (2.0–12.00) h
t1/2 [22]: 32.12 ± 3.64 h
AUCinf [22]: 3121 (25) ng.hr/mL
CL/F [22]: 213.4 (25) mL/min
Cmax [22]: 78.7 (30) ng/mL
Vz/F [22]: 591.4 (26) L
Tmax (single 40 mg fasted, healthy adults, median (range)): 4.08 (2.00–8.05) h
t1/2 [23]: 39.33 ± 8.20 h
AUCinf [23]: 17050 (18) ng.hr/mL
CL/F [23]: 156.3 (18) mL/min
Cmax [23]: 530.8 (41) ng/mL
Vz/F [23]: 523.2 (25) L
Tmax (single 160 mg fasted, healthy adults, median (range)): 3.03 (1.87–4.08) h
t1/2 [24]: 35.20 ± 8.97 h
AUCinf [24]: 22850 (17) ng.hr/mL
CL/F [24]: 145.8 (17) mL/min
Cmax [24]: 643.2 (19) ng/mL
Vz/F [24]: 433.7 (18) L
Tmax (single 200 mg fasted, healthy adults, median (range)): 4.00 (2.00–6.07) h
Food effect on plasma exposure (Cmax and AUCinf) (single 200 mg fed vs fasted): no apparent food effect
t1/2 [25]: 33.38 ± 6.25 h
AUCinf [25]: 23260 (15) ng.hr/mL
CL/F [25]: 143.3 (15) mL/min
Cmax [25]: 630.2 (9) ng/mL
Vz/F [25]: 408.1 (16) L
Tmax (single 200 mg fed, healthy adults, median (range)): 6.00 (4.00–8.00) h
Tmax (single 200 mg in a fed state): 6 h
t1/2 [26]: 34.70 ± 8.97 h
AUCinf [26]: 44980 (17) ng.hr/mL
CL/F [26]: 148.3 (17) mL/min
Cmax [26]: 1436.0 (10) ng/mL
Vz/F [26]: 433.0 (19) L
Tmax (single 400 mg fasted, healthy adults, median (range)): 3.02 (2.00–4.00) h
t1/2 [27]: 35.85 ± 8.10 h
AUCinf [27]: 63420 (9) ng.hr/mL
CL/F [27]: 142.0 (9) mL/min
Cmax [27]: 1829.0 (19) ng/mL
Vz/F [27]: 431.1 (19) L
Tmax (single 540 mg fasted, healthy adults, median (range)): 3.01 (2.00–6.02) h
